Substitutions are numbered along the chain they refer to. pKd: −log10 of the molar value.
How the values were obtained:
ACAD10 = molecular target: T1, ACAD10 (Homo sapiens, UniProt Q6JQN1); assay: Kinobead selectivity profiling: ACAD10; format: binding
T1 sequence (Q6JQN1 1-1059): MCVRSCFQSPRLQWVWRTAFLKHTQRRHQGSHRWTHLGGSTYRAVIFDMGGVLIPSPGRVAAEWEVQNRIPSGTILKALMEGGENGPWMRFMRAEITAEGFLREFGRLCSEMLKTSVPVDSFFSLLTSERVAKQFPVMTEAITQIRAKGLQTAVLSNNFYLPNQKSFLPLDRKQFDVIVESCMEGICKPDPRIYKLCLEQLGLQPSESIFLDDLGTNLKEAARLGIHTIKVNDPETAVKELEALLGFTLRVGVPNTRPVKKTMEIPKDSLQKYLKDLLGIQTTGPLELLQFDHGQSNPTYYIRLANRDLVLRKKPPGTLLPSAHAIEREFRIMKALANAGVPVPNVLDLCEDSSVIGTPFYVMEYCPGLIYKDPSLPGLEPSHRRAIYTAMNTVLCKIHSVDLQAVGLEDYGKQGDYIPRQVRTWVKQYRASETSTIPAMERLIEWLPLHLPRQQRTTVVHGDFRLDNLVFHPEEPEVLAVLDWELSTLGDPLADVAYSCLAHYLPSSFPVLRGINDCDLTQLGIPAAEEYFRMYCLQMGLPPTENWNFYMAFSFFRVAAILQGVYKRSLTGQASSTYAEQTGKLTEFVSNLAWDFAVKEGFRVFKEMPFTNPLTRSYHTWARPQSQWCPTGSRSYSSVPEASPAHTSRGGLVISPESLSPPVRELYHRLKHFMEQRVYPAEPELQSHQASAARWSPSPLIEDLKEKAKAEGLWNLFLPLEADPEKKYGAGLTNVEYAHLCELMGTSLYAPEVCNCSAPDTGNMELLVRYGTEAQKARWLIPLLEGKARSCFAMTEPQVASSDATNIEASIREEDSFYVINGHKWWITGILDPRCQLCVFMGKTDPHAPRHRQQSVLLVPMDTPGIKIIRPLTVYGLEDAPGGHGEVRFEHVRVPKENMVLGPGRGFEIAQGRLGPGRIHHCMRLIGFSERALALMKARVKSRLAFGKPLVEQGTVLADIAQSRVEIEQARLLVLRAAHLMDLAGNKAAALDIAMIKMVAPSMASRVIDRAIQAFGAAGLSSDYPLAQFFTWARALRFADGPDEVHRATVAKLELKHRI

IMR5 cells = assay: BrdU/PI flow cytometry, cell cycle distribution of IMR5 cells; format: cell-based, human; conditions: IMR5 cells without ectopic AURORA-A, 1 µM, 18 hours
Outline: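 Cells were pulsed with 10 µM BrdU for 1 h, washed in ice-cold PBS and fixed overnight in 80% ethanol at −20 °C. After a 1% BSA/PBS-T wash, they were stained 30 min at 37 °C with RNase A (24 µg/ml) and propidium iodide (54 µM), then analysed by flow cytometry. For IMR5, the EtOH-treated cells of the doxycycline-inducible line served as the non-overexpressing cells.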

MV4-11 cells = assay: Annexin/PI flow cytometry, MV4-11 cells; format: cell-based, human; conditions: 0.5 µM, 72 hours
Outline: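 MV4-11 cells were collected together with their culture medium, washed in ice-cold PBS and stained with Annexin V/Pacific Blue in HEPES/NaCl/CaCl2 binding buffer for 15 min at room temperature in the dark. Propidium iodide in buffer was added before flow cytometry. Early (annexin+, PI−) and late (annexin+, PI+) apoptotic cells were counted over 50,000 events.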

AURORA-A [1] = molecular target: T2, AURORA-A (Homo sapiens, UniProt O14965); assay: Immunoblot of AURORA-A in U2OS, HLE and IMR5 cells; format: cell-based; conditions: HLE and IMR5 cell lines
T2 sequence (O14965 1-403): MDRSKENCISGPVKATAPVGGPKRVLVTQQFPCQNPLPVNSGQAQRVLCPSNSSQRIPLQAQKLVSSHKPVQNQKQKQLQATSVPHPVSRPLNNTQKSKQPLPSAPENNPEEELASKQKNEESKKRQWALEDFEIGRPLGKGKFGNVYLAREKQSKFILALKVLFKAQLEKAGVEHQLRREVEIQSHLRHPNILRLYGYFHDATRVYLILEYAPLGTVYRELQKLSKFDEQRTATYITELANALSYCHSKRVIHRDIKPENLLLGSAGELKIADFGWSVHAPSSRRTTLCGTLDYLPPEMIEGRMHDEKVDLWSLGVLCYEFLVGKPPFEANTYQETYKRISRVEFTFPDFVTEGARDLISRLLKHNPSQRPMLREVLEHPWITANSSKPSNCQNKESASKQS
Outline: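 U2OS and HLE cells were exposed to a range of concentrations for 6 h. IMR5 cells were exposed for 6 h, or at 1 µM alongside siRNA knockdown of AURORA-A/B. Lysis was in RIPA buffer for 20 min at 4 °C, and protein was quantified by BCA. Samples were separated by Bis-Tris PAGE, blotted onto PVDF, blocked in 5% milk/TBS-T and probed overnight at 4 °C.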

AURORA-A [2] = molecular target: T2, AURORA-A; assay: Quantitative SILAC mass spectrometry: AURORA-A level in MV4-11 cells; format: cell-based; conditions: 0.1 µM, 6 hours
AURKA = molecular target: T3, AURKA (Homo sapiens, UniProt O14965); assay: Kinobead selectivity profiling: AURKA; format: binding
T3 sequence (O14965 1-403): T2 sequence (O14965 1-403)

[3] = molecular target: AURORA-A/CEREBLON(TBD) complex (Homo sapiens, UniProt O14965+Q96SW2); assay: Isothermal titration calorimetry, ternary complex; format: binding
Sequence of AURORA-A/CEREBLON(TBD) complex (Q96SW2 320-428, one chain of several): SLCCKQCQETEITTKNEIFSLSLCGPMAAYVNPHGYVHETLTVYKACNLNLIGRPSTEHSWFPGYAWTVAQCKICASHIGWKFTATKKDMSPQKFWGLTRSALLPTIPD

AURORA-A^P191W = molecular target: T4, AURORA-A^P191W (Homo sapiens, UniProt O14965, P191W); assay: HiBiT assay of AURORA-A^P191W in MV4-11 cells; format: cell-based; conditions: 6 hours
T4 sequence (O14965 1-403 P191W): T2 sequence (O14965 1-403) with P191W
Outline: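 HiBiT-tagged wild-type or mutant AURORA-A was expressed stably in MV4-11 cells (infected twice, 24 h apart, selected 72 h after infection). Cells were exposed to serial dilutions of the test compound for 6 h and lysed with lytic detection reagent containing the LgBiT fragment. Luminescence was then read. DC50 and DCmax were derived from the concentration–response data.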

pKd (ACAD10): 6.60
AURORA-A depletion (in words) (AURORA-A [1]): rapid AURORA-A depletion in all cases
decrease of AURORA-A levels compared to alisertib-treated cells (AURORA-A [2]): 73%
decrease of AURORA-A levels compared to untreated cells (AURORA-A [2]): 57%
pKd (AURKA): 7.00
pKd [3]: 6.74
JB170-mediated depletion of AURORA-A^P191W (AURORA-A^P191W): abolished JB170-mediated depletion
Compound: COc1cc(Nc2ncc3c(n2)-c2ccc(Cl)cc2C(c2c(F)cccc2OC)=NC3)ccc1C(=O)NCCOCCOCCNC(=O)COc1cccc2c1C(=O)N(C1CCC(=O)NC1=O)C2=O (stereo not drawn) [JB170]
cell cycle distribution (IMR5 cells): induced an accumulation of BrdU-negative cells in S-phase, but did not induce G2/M arrest
annexin-positive cells (MV4-11 cells): 56%

Reference: PMC7610535 (Nature chemical biology, 2020)
